Laboratory results: ChEMBL document CHEMBL4400535, “Experience-based discovery (EBD) of aryl hydrazines as new scaffolds for the development of LSD1/KDM1A inhibitors” (Eur J Med Chem, 2019)
Activity calls are given as the source filed them. The calls are words filed in the database; no cut-off is given here.

Experiments:
[1] = molecular target: T1, Lysine-specific histone demethylase 1A (Homo sapiens, UniProt O60341); assay: Inhibition of recombinant LSD1 (unknown origin) using H3K4me2 as substrate by fluorescence assay
A549 [2] = assay: Down regulation of snail levels in human A549 cells up to 6 uM after 96 hrs by Western blot analysis; format: functional, cell-based
Outline: (§1)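 A549 cells treated with 0, 1 or 6 µM for 96 h, harvested with trypsin and lysed in RIPA buffer (pH 7.5) with protease inhibitors. 40 lg protein/lane on SDS-PAGE, transferred to PVDF, probed overnight with specific primary antibodies. ECL detection, quantified against GAPDH loading control. At least three experiments, mean ± SD.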

A549 [3] = assay: Down regulation of slug levels in human A549 cells up to 6 uM after 96 hrs by Western blot analysis; format: functional, cell-based; outline: as §1
A549 [4] = assay: Down regulation of N-cadherin levels in human A549 cells up to 6 uM after 96 hrs by Western blot analysis; format: functional, cell-based; outline: as §1
A549 [5] = assay: Antimigratory activity against human A549 cells at 6 uM after 48 hrs by wound healing assay; format: functional, cell-based
Outline: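 Scratch wound assay in A549 monolayers: cells seeded at 1 × 10⁴ per well, incubated 24 h, then scratched with a pipette tip. Cultured 48 h in fresh medium with 1% FBS and varying compound concentrations, then photographed under an inverted microscope. At least three independent experiments, mean ± SD.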

[6] = molecular target: T1, Lysine-specific histone demethylase 1A; assay: Inhibition of LSD1 in human A549 cells assessed as accumulation of H3K9me2 up to 6 uM after 96 hrs by Western blot analysis; format: cell-based
Outline: (§2)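 A549 cells exposed to 0, 1 or 6 µM for 96 h, lysed in RIPA buffer (pH 7.5) with protease inhibitors. Lysates (40 µg/lane) resolved by 10% or 12% SDS-PAGE and immunoblotted for H3K4me1/2 and H3K9me1/2. ECL read-out, quantified against total histone H3 loading control. At least three experiments, mean ± SD.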

[7] = molecular target: T1, Lysine-specific histone demethylase 1A; assay: Inhibition of LSD1 in human A549 cells assessed as accumulation of H3K4me2 after 96 hrs by Western blot analysis; format: cell-based
Outline: (§3)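 A549 cells were treated with 0, 1 and 6 µM for 96 h, then lysed in RIPA buffer (50 mM Tris-HCl pH 7.5) with protease inhibitors. Lysates went through SDS-PAGE, PVDF transfer and probing for the histone mark, with ECL detection. Bands were quantified against total H3. Run at least three times; mean ± SD.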

[8] = molecular target: T1, Lysine-specific histone demethylase 1A; assay: Inhibition of LSD1 in human A549 cells assessed as accumulation of H3K9me1 up to 6 uM after 96 hrs by Western blot analysis; format: cell-based; outline: as §2
[9] = molecular target: T1, Lysine-specific histone demethylase 1A; assay: Inhibition of LSD1 in human A549 cells assessed as accumulation of H3K9me2 after 96 hrs by Western blot analysis; format: cell-based; outline: as §3
A549 [10] = assay: Up regulation of E-cadherin levels in human A549 cells up to 6 uM after 96 hrs by Western blot analysis; format: functional, cell-based; outline: as §1
A549 [11] = assay: Effect on LSD1 expression in human A549 cells up to 6 uM after 96 hrs by Western blot analysis; format: functional, cell-based; outline: as §1
[12] = molecular target: T1, Lysine-specific histone demethylase 1A; assay: Inhibition of LSD1 in human A549 cells assessed as accumulation of H3K4me2 up to 6 uM after 96 hrs by Western blot analysis; format: cell-based; outline: as §2
[13] = molecular target: T1, Lysine-specific histone demethylase 1A; assay: Inhibition of LSD1 in human A549 cells assessed as accumulation of H3K4me1 up to 6 uM after 96 hrs by Western blot analysis; format: cell-based; outline: as §2
A549 [14] = assay: Up regulation of claudin-1 levels in human A549 cells up to 6 uM after 96 hrs by Western blot analysis; format: functional, cell-based; outline: as §1
[15] = molecular target: T1, Lysine-specific histone demethylase 1A; assay: Inhibition of LSD1 in human A549 cells assessed as accumulation of H3K4me1 after 96 hrs by Western blot analysis; format: cell-based; outline: as §3
[16] = molecular target: T1, Lysine-specific histone demethylase 1A; conditions: 1.6 uM
MAO-B [17] = molecular target: T2, MAO-B (Homo sapiens, UniProt P27338); assay: Inhibition of MAO-B (unknown origin) at 10 uM relative to control
T2 sequence (P27338 whole entry): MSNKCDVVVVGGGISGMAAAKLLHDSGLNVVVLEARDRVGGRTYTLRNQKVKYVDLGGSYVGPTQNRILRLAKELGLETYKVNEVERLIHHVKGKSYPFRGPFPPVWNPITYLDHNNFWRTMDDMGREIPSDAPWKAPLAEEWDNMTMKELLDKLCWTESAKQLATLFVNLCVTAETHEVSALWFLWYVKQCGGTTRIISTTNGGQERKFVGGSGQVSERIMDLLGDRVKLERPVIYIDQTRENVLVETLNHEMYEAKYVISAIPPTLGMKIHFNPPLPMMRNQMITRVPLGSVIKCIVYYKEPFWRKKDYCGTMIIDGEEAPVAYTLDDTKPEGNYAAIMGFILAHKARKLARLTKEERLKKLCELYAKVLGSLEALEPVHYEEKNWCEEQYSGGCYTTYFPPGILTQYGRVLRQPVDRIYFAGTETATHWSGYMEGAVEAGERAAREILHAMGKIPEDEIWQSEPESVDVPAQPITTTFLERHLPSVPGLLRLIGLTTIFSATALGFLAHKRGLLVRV

MAO-A [18] = molecular target: T3, MAO-A (Homo sapiens, UniProt P21397); assay: Inhibition of MAO-A (unknown origin) at 10 uM relative to control
T3 sequence (P21397 whole entry): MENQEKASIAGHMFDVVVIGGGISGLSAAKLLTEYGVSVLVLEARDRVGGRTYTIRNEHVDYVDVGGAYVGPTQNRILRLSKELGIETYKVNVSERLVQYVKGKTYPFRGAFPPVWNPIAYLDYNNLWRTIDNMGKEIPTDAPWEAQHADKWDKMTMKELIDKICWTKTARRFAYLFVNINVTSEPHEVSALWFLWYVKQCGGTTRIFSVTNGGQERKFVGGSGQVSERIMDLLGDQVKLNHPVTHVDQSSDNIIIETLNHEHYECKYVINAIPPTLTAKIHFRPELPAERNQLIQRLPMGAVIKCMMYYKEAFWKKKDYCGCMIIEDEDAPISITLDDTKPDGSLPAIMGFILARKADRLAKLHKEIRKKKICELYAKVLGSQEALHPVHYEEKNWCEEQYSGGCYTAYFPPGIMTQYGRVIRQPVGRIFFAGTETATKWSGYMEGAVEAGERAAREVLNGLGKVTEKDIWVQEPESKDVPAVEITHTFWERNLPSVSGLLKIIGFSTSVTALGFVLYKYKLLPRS

MAO-B [19] = molecular target: T2, MAO-B; assay: Inhibition of MAO-B (unknown origin) at 1 uM relative to control
GES1 = assay: Cytotoxicity against human GES-1 cells assessed as decrease in cell viability after 96 hrs by MTT assay; format: cell-based; conditions: GES1, 96 h
Outline: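 GES-1 cells were grown in RPMI-1640 with 10% FBS at 37 °C and 5% CO₂. They were seeded at 3 × 10³ per well, left overnight, then given graded concentrations for 4 days (0.1% DMSO vehicle). MTT was added for 4 h at 37 °C, formazan dissolved in DMSO, and A570 read. Viability = (At/As) × 100% against solvent control.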

[20] = molecular target: T1, Lysine-specific histone demethylase 1A; assay: Inhibition of LSD1 in human A549 cells assessed as accumulation of H3K9me1 after 96 hrs by Western blot analysis; format: cell-based; outline: as §3
[21] = molecular target: T1, Lysine-specific histone demethylase 1A; assay: Reversible inhibition of recombinant LSD1 (unknown origin) assessed as recovery of enzyme activity at 40 uM measured 1 hr after 80-fold dilution
Outline: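 Dilution assay: 2.5 µg recombinant LSD1 was preincubated 1 h at 25 °C with 40 µM compound, 1.6 µM GSK2879552 or DMSO. Aliquots were then diluted 80-fold into HRP-coupled assay solution with substrate and compared with undiluted mixtures to assess recovery of LSD1 activity.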

[22] = molecular target: T1, Lysine-specific histone demethylase 1A; assay: Binding affinity to LSD1 in human A549 cells assessed as thermal stability by measuring temperature at 10 uM after 1 hr by thermal shift assay; format: cell-based
Outline: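 CETSA: A549 cells (5 × 10⁵ per sample) were exposed 1 h to 10 µM compound or DMSO, washed in PBS, and resuspended in PBS with protease inhibitor. Samples were heated 3 min at the indicated temperatures (e.g. 46, 49, 52 °C), then freeze-thawed three times in liquid nitrogen. Soluble LSD1 was measured by western blot with a GAPDH control; three independent experiments.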

MAO-A [23] = molecular target: T3, MAO-A; assay: Inhibition of MAO-A (unknown origin) at 1 uM relative to control
A549 [24] = assay: Antimigratory activity against human A549 cells after 48 hrs by wound healing assay; format: functional, cell-based
Outline: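 Scratch assay: cells seeded at 1 × 10⁴ per well and grown 24 h, then the monolayer was scratched with a pipette tip. Cells were then cultured 48 h in fresh medium with 1% FBS and graded compound concentrations. Wound closure was photographed under an inverted microscope. Run at least three times; mean ± SD.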

[25] = molecular target: T1, Lysine-specific histone demethylase 1A; assay: Competitive inhibition of recombinant LSD1 (unknown origin) up to 1.25 uM using H3K4me2 as substrate in presence of FAD by Lineweaver-Burk plot analysis
[26] = molecular target: T1, Lysine-specific histone demethylase 1A; assay: Inhibition of H3K4me2 binding to LSD1 in human A549 cells up to 6 uM after 96 hrs by immunoprecipitation assay; format: cell-based
Outline: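 Co-IP: A549 cells were treated with 0 or 6 µM for 96 h, trypsinised, and lysed in IP lysis/wash buffer with protease inhibitors. LSD1 antibody was used as bait, and H3K4me2 bound to LSD1 was detected. Total cell lysate was blotted alongside with a GAPDH loading control.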

Cc1cc(NCCN)n2nc(SCc3ccccc3)nc2n1
IC50 [1]: > 50 µM

Cc1cc(N2CCCC(N)C2)n2nc(SCc3ccccc3)nc2n1 (stereo not drawn)
IC50 [1]: > 50 µM

Cc1cc(NCCOCCOCCN)n2nc(SCc3ccccc3)nc2n1
IC50 [1]: > 50 µM

Cc1cc(N2CCCC(NC(=O)OC(C)(C)C)C2)n2nc(SCc3ccccc3)nc2n1 (stereo not drawn)
IC50 [1]: > 50 µM

CNCCN(C)c1cc(C)nc2nc(SCc3ccccc3)nn12
IC50 [1]: > 50 µM

c1ccc([C@@H]2C[C@H]2NC2CCNCC2)cc1 (racemic)
Activity (A549 [2]): Active | Activity (A549 [3]): Active | Activity (A549 [4]): Active | inhibition (A549 [5]): Active | inhibition [6]: Active | inhibition [7]: Dose-dependent effect | inhibition [8]: inactive | inhibition [9]: Dose-dependent effect | Activity (A549 [10]): Active | Activity (A549 [11]): inactive | inhibition [12]: Active | inhibition [13]: Active | Activity (A549 [14]): Active | inhibition [15]: Dose-dependent effect

NNc1cc(-c2ccccc2)nc2nc(SCc3ccccc3)nn12
IC50 [1]: > 50 µM

O=C(O)c1ccc(CN2CCC(CN[C@@H]3C[C@H]3c3ccccc3)CC2)cc1
inhibition [16]: Active

Cc1cc(N)n2nc(SCc3ccccc3)nc2n1
IC50 [1]: > 50 µM

Cc1cc(NN)n2nc(SCc3ccccc3)nc2n1
Activity (A549 [2]): Active | inhibition at 10 µM (MAO-B [17]): 43% | Activity (A549 [3]): Active | inhibition at 10 µM (MAO-A [18]): 36% | inhibition at 1 µM (MAO-B [19]): 15% | Activity (A549 [4]): Active | IC50 (GES1): > 50 µM | inhibition [7]: Dose-dependent effect | inhibition [9]: Dose-dependent effect | IC50 [1]: 0.882 µM | inhibition [20]: Dose-dependent effect | Activity (A549 [10]): Active | Activity (A549 [11]): inactive | inhibition [21]: Active | T [22]: 52 °C | Activity (A549 [14]): Active | inhibition at 1 µM (MAO-A [23]): 21% | inhibition [15]: Dose-dependent effect | Activity (A549 [24]): Dose-dependent effect | inhibition [25]: Active | inhibition [26]: Active

Cc1cc(N(C)CCN(C)C)n2nc(SCc3ccccc3)nc2n1
IC50 [1]: > 50 µM

C/C(=N\NC(=O)c1cccc(S(=O)(=O)N2CCOCC2)c1)c1cc(Cl)ccc1O
IC50 [1]: 0.0243 µM

Cc1cc(NN)n2ncnc2n1
inhibition [7]: inactive | inhibition [8]: inactive | inhibition [9]: inactive | IC50 [1]: > 50 µM | inhibition [20]: inactive | Activity [22]: inactive | inhibition [15]: inactive

Cc1cc(NN)n2nc(SCc3cccc4ccccc34)nc2n1
IC50 [1]: > 50 µM
